IMP-1 inhibitor: blocks Pseudomonas aeruginosa IMP-1 metallo-beta-lactamase; purified IMP-1, nitrocefin hydrolysis, epi-absorbance fluorescence; inhibition, % at 5.6 µM; actives 0.45% (n = 290,000); AID 1556;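 active = inhibition above the mean plus 3 SD of all compounds in the same screening run, cut at about 4.5% in these data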;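 also: 0% = IMP-1 with DMSO and 100% = DMSO wells lacking enzyme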
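System: Purified IMP-1 | Read-out basis: Percent enzyme inhibition | Controls: IMP-1 with DMSO as 0%, enzyme-free DMSO as 100% | Replicates: One well per compound | Doses: 5.6 µM nominal single concentration | Detection: Epi-absorbance fluorescence, 480 nm excitation, 530 nm emission | Incubation: 25 °C, 15 min preincubation, 25 min reaction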
VIM-2 inh: blocks Pseudomonas aeruginosa VIM-2 metallo-beta-lactamase; purified VIM-2, nitrocefin hydrolysis, epi-absorbance fluorescence; inhibition, % at 5.6 µM; actives 0.89% (n = 290,000); AID 1527;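 active = inhibition above the mean of all tested compounds plus 3 SD, cutoff set per screening run, cut at about 7.5% in these data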;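 also: red hydrolysis product quenches plate fluorescence so inhibitors raise well fluorescence; 0% = enzyme with DMSO and 100% = DMSO without enzyme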
PolyA inhibitor: blocks polyadenylation in yeast reporter cells. S. cerevisiae SKY197-pL101 polyadenylation reporter, beta-gal luminescence; efflux-impaired pdr1/pdr3 knockout yeast; score 100 = 6 SD above DMSO. activity score, % at 12 µM. actives 0.02% (n = 300,000). AID 1875;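 active = lowest replicate activity score at least 50, where 100 means six control SD above control mean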;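 also: yeast exposed to compound for 9 h at 30 °C; higher score means more reporter readthrough which indicates perturbed polyadenylation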
SUMO Mot1 rescue: blocks SUMOylation pathway, rescuing yeast Mot1-301 growth; actives 1% (n = 320,000); growth rescue, % at 18.8 µM; AID 2716; S. cerevisiae Mot1-301 growth rescue, ATP luminescence, 38.5C; percent above DMSO median, 100 means doubled;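 active = every valid replicate shows activation above 250% relative to neutral control wells; inactive = the rest, any valid replicate at or below 250%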;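 also: OY570 slx delta 5 strain wells were the positive control but not used for scaling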
NLRP3 yeast inh: blocks the NALP3 inflammasome reconstituted in yeast | Yeast reconstituted NLRP3/ASC/caspase-1, beta-gal luminescence, 24 h | inhibition, % at 10 µM | actives 0.39% (n = 330,000) | AID 2825;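 active = inhibition of 50% or more; inactive = inhibition below 50%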;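 also: plate controls were induced DMSO wells for no effect and uninduced yeast grown without galactose for full effect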
NALP1 inh: NALP1 inhibition; S. cerevisiae NALP1/ASC/caspase-1 growth, X-gal OD620, 72 h; inhibition, % at 10 µM; actives 0.61% (n = 280,000); AID 2071; in the data active = inhibition mostly above about 24%, no sharp cut-off; inactive = mostly below about 32%
NALP3 yeast conf: NALP3 inhibition confirmation in yeast | shares compounds with NLRP3 yeast inh | yeast expressing human NALP3, luminescence | inhibition, % at 10 µM | actives 81% (n = 1,300) | AID 435006; in the data active = inhibition above about 48%
Casp1-ASC yeast: caspase-1-ASC yeast counter-screen hit | inhibition, % at 10 µM | AID 488784 | yeast expressing Caspase-1-ASC, luminescence counter screen | shares compounds with NLRP3 yeast inh | actives 66% (n = 1,000)
NALP3 yeast rt: confirmation retest of NALP3 inhibitors in yeast. shares compounds with NLRP3 yeast inh. yeast expressing human NALP3, luminescence read-out. inhibition, % at 10 µM. actives 53% (n = 1,000)
Numbers without * were called inactive; · = no result shown. An excerpt weighted towards active compounds, which were near 2.9% of everything screened. Rule as the data show it, unless noted: active = inhibition above about 50%; inactive = the rest.

SMILES	IMP-1 inhibitor	VIM-2 inh	PolyA inhibitor	SUMO Mot1 rescue	NLRP3 yeast inh	NALP1 inh	NALP3 yeast conf	Casp1-ASC yeast	NALP3 yeast rt
Cc1ccc(C(=O)C(C)Oc2ccc3ccc(=O)oc3c2)cc1 (stereo unspecified)	-3	-1	-9	15	26	4	·	·	·
COC(=O)c1sc2nc3c(cc2c1N)CCCC3	-4	2	-14	-12	51*	-9	66*	64*	58*
C/C(=N\NC(=O)c1ccccc1O)C1C(=O)c2ccccc2C1=O	-5	-6	10	11	87*	16	92*	92*	84*
O=S(=O)(CCC1CCCCN1)c1ccccc1 (stereo unspecified)	-2	-5	6	-31	10	8	·	·	·
CC(C)(C)n1nc(-c2ccc(Cl)cc2)c2c(N)ncnc21	-3	0	-28	7	88*	2	94*	95*	90*
COc1ccc(S(=O)(=O)N2CCN=C2SCc2cccc(F)c2)cc1	-4	-1	26	33	29	8	·	·	·
CCCCCCCCCn1c2c(c(=N)c3c1CCC3)CCC2	-2	1	5	483*	59*	27*	65*	23	55*
CC(C)(C)n1cnc2cc(NC(=O)c3cccs3)ccc21	-3	-4	7	217	57*	11	74*	60*	45
Cc1nn(C)c(NC(=O)c2ccc(Cl)cc2Cl)c1Br	0	-2	-11	17	22	6	·	·	·
COc1c(OC(C)=O)c(=O)n2c3ccccc3c3ccnc1c32	·	·	1	-12	71*	·	75*	26	64*
O=C(Nc1nc2cc3c(cc2s1)OCO3)C1CCCCC1	1	-1	-12	71	56*	16	64*	56*	53*
CCN(CC)c1ncnc2sc3c(c12)CCC3	-2	0	-41	-20	61*	16	64*	67*	57*
O=C(NCC(Cl)c1ccc2ccccc2c1)c1c(F)cccc1F (stereo unspecified)	-2	1	17	-11	2	28	·	·	·
O=C(NCCCN1CCCC1)c1ccc2c(Cl)c3c(nc2c1)CCCC3	-2	2	15	-1	-4	17	·	·	·
CC(C)[C@]1(c2ccc(Cl)cc2)ON(c2ccccc2C(F)(F)F)C1=O	·	·	·	-7	9	·	·	·	·
COC(=O)C1=C(C(=O)OC)[C@@H]2N(C)c3ccc(OC)cc3[C@@]23C[C@@H](C(=O)OC)N(C(=O)c2cccs2)C3=N1	-3	-2	1	-15	8	9	·	·	·
CSc1ccc(C(=O)C2CCCN(C(=O)CCc3c(C)nn(C)c3C)C2)cc1 (stereo unspecified)	0	-1	-5	-7	12	10	·	·	·
COc1cc(OC)cc(C(=O)N2CCN(C(=O)c3cccnc3)CC2)c1	-5	-1	-6	6	7	4	·	·	·
Cc1ccc(NC(=O)c2cc3ccccc3o2)cc1Cl	-2	-1	34	74	50*	9	68*	39	40
COc1ccccc1NC(=O)/C(=C\c1cccnc1)NC(=O)c1ccccc1	-2	0	-9	-8	19	28	·	·	·
CS(=O)(=O)N(CC(=O)NCCSCc1cccc(Cl)c1)c1ccc2c(c1)OCO2	-4	-1	5	3	10	8	·	·	·
Cc1cccc(C)c1NC(=O)C(C)N (stereo unspecified)	·	·	4	-3	55*	·	59*	40	43
COC(=O)CN(Cc1ccccc1)S(=O)(=O)c1ccc(OC)c(OC)c1	0	0	-14	-8	-3	-28	·	·	·
CC(C)N1CCN(Cc2ccc(-c3ccccc3Cl)o2)CC1CCO (stereo unspecified)	-3	-2	·	37	7	14	·	·	·
O=C(Nc1cc(Cl)ccc1Oc1ccccc1)C1=COCCO1	·	·	-7	12	11	·	·	·	·
SMILES	IMP-1 inhibitor	VIM-2 inh	PolyA inhibitor	SUMO Mot1 rescue	NLRP3 yeast inh	NALP1 inh	NALP3 yeast conf	Casp1-ASC yeast	NALP3 yeast rt
Cc1ccc(CNC(=O)C2CCCN(S(=O)(=O)c3ccc(-n4cnnn4)cc3)C2)cc1 (stereo unspecified)	-2	1	21	3	12	6	·	·	·
Clc1ccccc1N=C1NN=C(c2cccs2)CS1	-2	-1	-26	-2	52*	12	71*	59*	50
S=c1[nH]nc(-c2cc(-c3ccco3)[nH]n2)n1-c1cccc2ccccc12	-2	-1	-7	29	11	-18	·	·	·
CC(=O)Cc1nsc(Nc2ccccc2)n1	-3	-3	16	-6	4	-3	·	·	·
CCOC(=O)C1=C(C)Nc2nnnn2C1c1cccc(OC)c1OC (stereo unspecified)	-2	-2	0	-8	12	·	·	·	·
CCOc1ccc(NC(=O)C2CCN(S(=O)(=O)c3ccc4c(c3)C(C)(C)C(=O)N4C)CC2)cc1	-4	-1	9	-5	26	-7	·	·	·
CC(Oc1ccc(F)cc1)C(=O)Nc1nc(-c2ccccn2)cs1 (stereo unspecified)	·	·	6	0	55*	·	73*	82*	74*
CCN(CC)c1ccc(/C=C2\SC(=O)N(C(C)C)C2=O)o1	-2	-3	-47	0	52*	-13	44	56*	49
CN(C)c1ncnc2sc(-c3ccccc3)cc12	-2	3	-17	0	65*	-5	75*	44	37
Cc1cc2c(cc1C)CSC(c1ccccc1O)SC2	-2	0	10	273*	59*	20	64*	63*	55*
Cc1cc(N2CCN(C(=O)c3ccco3)CC2)c2ccccc2n1	-2	-2	6	-2	1	-7	·	·	·
CCOC(=O)Cc1csc(NC(=O)c2ccc(Cl)s2)n1	-1	-1	14	-9	63*	29	73*	75*	71*
COC(=O)c1sccc1NS(=O)(=O)c1ccccc1[N+](=O)[O-]	·	·	·	·	11	·	·	·	·
COc1ccc(NC(=S)NCCc2c[nH]c3ccccc23)c(OC)c1	-4	-3	0	-1	12	12	·	·	·
CC1Cc2nc(SCC(=O)OCc3ccccc3)n(C)c(=O)c2S1 (stereo unspecified)	-1	-1	-6	-13	59*	·	70*	43	39
COc1ccc(/C=N/NC(=O)c2cccnc2)cc1CN1CCOCC1	-1	0	25	-19	9	15	·	·	·
O=c1c2ccc(Cl)cc2nc(-c2ccc([N+](=O)[O-])cc2)n1O	0	-1	40	0	57*	-14	81*	62*	54*
O=S(=O)(Oc1ccc(Cl)cc1)c1cccc2cccnc12	-3	0	-6	-30	58*	16	54*	72*	61*
Cc1nc(Nc2nc3c(c(=O)[nH]2)CCC3)nc2ccccc12	·	·	2	17	77*	·	71*	47	41

Assay outcomes from PubChem.
